# Reference: ChEMBL document CHEMBL4359883, “4(1H)-quinolone derivatives overcome acquired resistance to anti-microtubule agents by targeting the colchicine site of β-tubulin” (Eur J Med Chem, 2019)
# The source made the active and inactive calls. No cut-off for these calls is given here.
# Columns and labels:
# [1] = Selectivity index, ratio of IC50 for human CCRF-CEM/VBL cells to IC50 for human CCRF-CEM cells; assay type: functional
# Tubulin (Homo sapiens) [2] = molecular target: T1, Tubulin (Homo sapiens) (UniProt P68371+Q9H4B7+P0DPH7+P68366+Q13509+Q71U36+P04350+Q3ZCM7+P07437+P68363+Q9BQE3+Q6PEY2+Q13885+Q9BVA1+Q9BUF5); assay: Inhibition of microtubule polymerization in human NCI-H1975 cells at 25 nM after 6 hr followed by DAPI staining based confocal microscopic analysis; assay type: cell-based
# Outline: (§1)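 Cells exposed for 6 h, fixed in 3.7% paraformaldehyde, permeabilized with 0.1% Triton X-100. Stained with anti-α-tubulin (1:1000) overnight at 4 °C, FITC secondary 1 h at 37 °C, nuclei counterstained with DAPI. Imaged by confocal laser scanning microscopy.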
# [3] = Antiproliferative activity against human KB/VCR cells assessed as reduction in cell viability after 72 hrs by MTS assay; assay type: functional, cell-based
# Outline: (§2)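 Cells plated at 2000/well, cultured overnight, then exposed to a range of compound concentrations for 72 h. MTS reagent added for 1–4 h at 37 °C and absorbance read at 490 nm. Cultured in RPMI 1640 or DMEM with 10% heat-inactivated FBS under 5% CO2. Data are the mean of three determinations.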
# [4] = Selectivity index, ratio of IC50 for human KB/VCR cells to IC50 for human KB cells; assay type: functional
# [5] = Selectivity index, ratio of IC50 for human KBtax cells to IC50 for human KB cells; assay type: functional
# NCI-H1975 [6] = assay: Antiproliferative activity against human NCI-H1975 cells assessed as reduction in cell viability after 72 hrs by MTS assay; assay type: functional, cell-based; conditions: NCI-H1975, 72 h; outline: as §2
# NCI-H1975 [7] = assay: Induction of apoptosis in human NCI-H1975 cells assessed as increase in cyclin B1 expression at 25 to 50 nM after 24 hrs by immunoblotting analysis; assay type: functional, cell-based
# CCRF-CEM = assay: Antiproliferative activity against human CCRF-CEM cells assessed as reduction in cell viability after 72 hrs by MTS assay; assay type: functional, cell-based; outline: as §2
# BT-549 = assay: Antiproliferative activity against human BT549 cells assessed as reduction in cell viability after 72 hrs by MTS assay; assay type: functional, cell-based; conditions: BT-549, 72 h; outline: as §2
# Tubulin (Homo sapiens) [8] = molecular target: T1, Tubulin (Homo sapiens); assay: Inhibition of microtubule polymerization in human KBtax cells at 30 nM after 6 hrs by DAPI staining based scanning confocal microscopic analysis; assay type: cell-based; outline: as §1
# MDA-MB-231 [9] = assay: Antitumour activity against human MDA-MB-231 cells xenografted in Balb/c mouse assessed as tumour size at 4 mg/kg, ip administered three times per week and measured on day 35 (reference value: 218 +/- 20.9 mm3); assay type: functional
# Outline: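 MDA-MB-231 tumours established in the right flank of 6-week-old BALB/c nude mice. Compound dissolved in DMSO was given ip three times weekly, with a DMSO vehicle group. Tumour volume calculated as 0.5W²L, measured before each dose and compared on day 35.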
# [10] = Antiproliferative activity against human KBtax cells assessed as reduction in cell viability after 72 hrs by MTS assay; assay type: functional, cell-based; outline: as §2
# Hs-578T = assay: Antiproliferative activity against human Hs578T cells assessed as reduction in cell viability after 72 hrs by MTS assay; assay type: functional, cell-based; outline: as §2
# [11] = Antiproliferative activity against human 37T cells assessed as reduction in cell viability after 72 hrs by MTS assay; assay type: functional, cell-based; outline: as §2
# KB = assay: Antiproliferative activity against human KB cells assessed as reduction in cell viability after 72 hrs by MTS assay; assay type: functional, cell-based; outline: as §2
# [12] = Toxicity in Balb/c mouse xenografted with human KBtax cells assessed as serum creatinine level at 8 mg/kg, ip administered 3 times per week and measured after 21 days (reference value: 0.22 +/- 0.02 mg/dl); assay type: organism-based; conditions: in vivo, 504 h
# [13] = Antiproliferative activity against human CCRF-CEM/VBL cells assessed as reduction in cell viability after 72 hrs by MTS assay; assay type: functional, cell-based; outline: as §2
# [14] = Toxicity in Balb/c mouse xenografted with human NCI-H1975 cells assessed as effect on body mass at 4 to 8 mg/kg, ip administered 3 times per week for 21 days; assay type: organism-based; conditions: in vivo, 504 h
# Outline: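 H1975 tumors grown in right flank of 6-week-old BALB/c nude mice; after establishment, 4 or 8 mg/kg compound dissolved in DMSO, or DMSO alone, given intraperitoneally three times a week. Body mass taken before each dose.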
# NCI-H1975 [15] = assay: Antitumour activity against human NCI-H1975 cells xenografted in Balb/c mouse assessed as tumour size at 4 mg/kg, ip administered three times per week and measured on day 21 (reference value: 2153 +/- 126.3 mm3); assay type: functional
# Outline: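 H1975 tumours grown in the right flank of 6-week-old BALB/c nude mice. DMSO vehicle or 4 or 8 mg/kg compound in DMSO given ip three times weekly. Tumour volume calculated as 0.5W²L before each dose and compared on day 21.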
# MDA-MB-231 [16] = assay: Antiproliferative activity against human MDA-MB-231 cells assessed as reduction in cell viability after 72 hrs by MTS assay; assay type: functional, cell-based; conditions: MDA-MB-231, 72 h; outline: as §2
# NCI-H1975 [17] = assay: Antitumour activity against human NCI-H1975 cells xenografted in Balb/c mouse assessed as reduction in tumour size at 8 mg/kg, ip administered 3 times per week and measured on day 25 (reference value: 1749 +/- 234.5 mm3); assay type: functional
# CL1-0 [18] = assay: Antiproliferative activity against human CL1-0 cells assessed as reduction in colony formation after 14 days by crystal violet staining based assay; assay type: functional, cell-based
# Outline: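 Seeded at 1000 cells/well, cultured overnight, then treated with 12.5–200 nM for 14 days. Colonies fixed in 3.7% paraformaldehyde, stained with 0.04% crystal violet and dissolved in DMSO, then absorbance read at 590 nm. Mean ± SD.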
# [19] = molecular target: T2, Tubulin alpha (Homo sapiens) (UniProt P0DPH7+P68366+Q71U36+P68363+Q9BQE3+Q6PEY2+A6NHL2+Q9NY65); assay: Induction of microtubule depolymerization in human CL1-0 cells assessed as increase in alpha tubulin soluble form by immunoblot analysis; assay type: cell-based
# Outline: (§3)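 Lysate spun at 16,000 rpm for 15 min at room temperature. Soluble (monomer) and particulate (polymer) fractions immunoblotted for α-tubulin.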
# NCI-H1975 [20] = assay: Antitumour activity against human NCI-H1975 cells xenografted in Balb/c mouse assessed as reduction in tumour size at 4 mg/kg, ip administered 3 times per week and measured on day 25 (reference value: 1749 +/- 234.5 mm3); assay type: functional
# NCI-H1975 [21] = assay: Induction of apoptosis in human NCI-H1975 cells assessed as caspase 8 activation at 40 to 80 nM after 24 hrs by immunoblotting analysis; assay type: functional, cell-based
# PC-3 = assay: Antiproliferative activity against human PC3 cells assessed as reduction in cell viability after 72 hrs by MTS assay; assay type: functional, cell-based; conditions: PC-3, 72 h; outline: as §2
# [22] = molecular target: T2, Tubulin alpha (Homo sapiens); assay: Induction of microtubule depolymerization in human NCI-H1975 cells assessed as increase in alpha tubulin soluble form by immunoblot analysis; assay type: cell-based; outline: as §3
# PC-9 = assay: Antiproliferative activity against human PC9 cells assessed as reduction in cell viability after 72 hrs by MTS assay; assay type: functional, cell-based; conditions: PC-9, 72 h; outline: as §2
# CL1-0 [23] = assay: Induction of apoptosis in human CL1-0 cells assessed as cleaved caspase 9 after 24 hrs by immunoblotting analysis; assay type: functional, cell-based
# [24] = Antiproliferative activity against human 82T cells assessed as reduction in cell viability after 72 hrs by MTS assay; assay type: functional, cell-based; outline: as §2
IC50 (NCI-H1975 [6]) [nM],IC50 (CCRF-CEM) [nM],IC50 (BT-549) [nM],IC50 (KB) [nM],IC50 (MDA-MB-231 [16]) [nM],Compound,Ratio IC50 [1],IC50 [3] [nM],Ratio IC50 [4],Ratio IC50 [5],IC50 [10] [nM],IC50 (Hs-578T) [nM],IC50 [11] [nM],IC50 [13] [nM],also measured
24,20,21,34,35,CCOC(=O)c1ccc2[nH]c(-c3cccc(F)c3)cc(=O)c2c1,0.8,35,1,0.88,30,34,22,16,inhibition (Tubulin (Homo sapiens) [2]): Active; Activity (NCI-H1975 [7]): Active; inhibition (Tubulin (Homo sapiens) [8]): Active; Activity (MDA-MB-231 [9]): 105 mm3; Activity [12]: 0.26 mg/dL; Activity [14]: Non-Toxic; Activity (NCI-H1975 [15]): 1333 mm3
33,45,33,37,55,CCOC(=O)c1ccc2nc(-c3ccccc3)cc(O)c2c1,0.97,37,1,0.81,30,41,34,44,Activity (NCI-H1975 [17]): 587.2 mm3; Activity (CL1-0 [18]): Active; Activity [19]: Active; Activity (NCI-H1975 [20]): 871.3 mm3; Activity (NCI-H1975 [21]): inactive; IC50 (PC-3): 45 nM; Activity [22]: Active; IC50 (PC-9): 17 nM; Activity (CL1-0 [23]): Dose-dependent effect; IC50 [24]: 35 nM
